# Laboratory results from ChEMBL document CHEMBL3352188, “Synthesis, antimicrobial and molecular docking studies of enantiomerically pure N-alkylated β-amino alcohols from phenylpropanolamines” (2014).
# Tests used:
# Pseudomonas aeruginosa [1] = assay: Antimicrobial activity against Pseudomonas aeruginosa MTCC 741 at 1 mg/disc after 24 hrs by disc diffusion assay; format: functional
# In short: (§1)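 Disc diffusion on Mueller Hinton agar. Inoculum was grown in MHB for 24 h at 37 °C, swabbed onto the plates and dried for 10 min. Discs with 1 mg compound were left 30 min at room temperature for diffusion, then incubated at 37 °C for 24 h. Inhibition zone was read in mm; run twice. Solvent was the negative control, streptomycin the positive control.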
# Candida albicans [2] = assay: Antimicrobial activity against Candida albicans MTCC 227 at 1 mg/disc after 24 hrs by disc diffusion assay; format: functional
# Malassezia pachydermatis [3] = assay: Antimicrobial activity against Malassezia pachydermatis at 1 mg/disc after 24 hrs by disc diffusion assay; format: functional
# Bacillus subtilis [4] = assay: Antimicrobial activity against Bacillus subtilis MTCC 441 after 24 hrs by two fold dilution method; format: functional; conditions: MTCC 441, 24 h
# In short: (§2)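 Broth two-fold serial dilution in 96-well plates from 1000 to 7.81 µg/mL, compound in DMSO (2%). Inoculum was grown in MHB for 24 h at 37 °C; plates were incubated 24 h at 37 °C. 5 µL of broth was spotted onto MHA; MIC was the lowest concentration with no visible growth on agar. Streptomycin was the positive control.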
# Micrococcus luteus [5] = assay: Antimicrobial activity against Micrococcus luteus MTCC 106 after 24 hrs by two fold dilution method; format: functional; conditions: MTCC 106, 24 h; in short: as §2
# Klebsiella aerogenes [6] = assay: Antimicrobial activity against Enterobacter aerogenes MTCC 111 after 24 hrs by two fold dilution method; format: functional; conditions: MTCC 111, 24 h; in short: as §2
# Staphylococcus aureus [7] = assay: Antimicrobial activity against Staphylococcus aureus MTCC 96 after 24 hrs by two fold dilution method; format: functional; conditions: MTCC 96, 24 h; in short: as §2
# Salmonella typhimurium [8] = assay: Antimicrobial activity against Salmonella typhimurium MTCC 1251 after 24 hrs by two fold dilution method; format: functional, Salmonella enterica subsp. enterica serovar Typhimurium; conditions: Salmonella enterica, MTCC 1251, 24 h; in short: as §2
# Klebsiella pneumoniae [9] = assay: Antimicrobial activity against Klebsiella pneumoniae MTCC 109 after 24 hrs by two fold dilution method; format: functional; conditions: MTCC 109, 24 h; in short: as §2
# Proteus vulgaris [10] = assay: Antimicrobial activity against Proteus vulgaris MTCC 1771 after 24 hrs by two fold dilution method; format: functional; conditions: MTCC 1771, 24 h; in short: as §2
# Staphylococcus aureus [11] = assay: Antimicrobial activity against methicillin-resistant Staphylococcus aureus MTCC 96 after 24 hrs by two fold dilution method; format: functional; conditions: MTCC 96, 24 h; in short: as §2
# [12] = tested on: Salmonella enterica subsp. enterica serovar Paratyphi B; assay: Antimicrobial activity against Salmonella paratyphi B after 24 hrs by two fold dilution method; format: functional; in short: as §2
# Shigella flexneri [13] = assay: Antimicrobial activity against Shigella flexneri MTCC 1457 after 24 hrs by two fold dilution method; format: functional; conditions: MTCC 1457, 24 h; in short: as §2
# Pseudomonas aeruginosa [14] = assay: Antimicrobial activity against Pseudomonas aeruginosa MTCC 741 after 24 hrs by two fold dilution method; format: functional; conditions: MTCC 741, 24 h; in short: as §2
# Candida albicans [15] = assay: Antimicrobial activity against Candida albicans MTCC 227 after 48 to 72 hrs by two fold dilution method; format: functional
# In short: (§3)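 Yeast was grown in Sabouraud dextrose broth at 28 °C for 48 h and tested per CLSI reference methods. Two-fold serial dilutions from 1000 to 7.81 µg/mL, compound in DMSO (2%), in 96-well plates, incubated 48–72 h at 28 °C. MIC was the lowest concentration with no visible fungal growth. Ketoconazole was the positive control.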
# Malassezia pachydermatis [16] = assay: Antimicrobial activity against Malassezia pachydermatis after 48 to 72 hrs by two fold dilution method; format: functional; in short: as §3
# Bacillus subtilis [17] = assay: Bactericidal activity against Bacillus subtilis MTCC 441 after 24 hrs by two fold dilution method; format: functional; conditions: MTCC 441, 24 h
# In short: (§4)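 Tubes held 5 mL MHB with two-fold dilutions from 1000 to 7.81 µg/mL and were inoculated with 5 × 10^5 to 1 × 10^6 cells in 0.1 mL MHB, incubated without shaking. Turbidity was checked at 20 h, tubes vortexed and re-incubated 4 h.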
# Micrococcus luteus [18] = assay: Bactericidal activity against Micrococcus luteus MTCC 106 after 24 hrs by two fold dilution method; format: functional; conditions: MTCC 106, 24 h; in short: as §4
# Klebsiella aerogenes [19] = assay: Bactericidal activity against Enterobacter aerogenes MTCC 111 after 24 hrs by two fold dilution method; format: functional; conditions: MTCC 111, 24 h; in short: as §4
# Staphylococcus aureus [20] = assay: Bactericidal activity against Staphylococcus aureus MTCC 96 after 24 hrs by two fold dilution method; format: functional; conditions: MTCC 96, 24 h; in short: as §4
# Salmonella typhimurium [21] = assay: Bactericidal activity against Salmonella typhimurium MTCC 1251 after 24 hrs by two fold dilution method; format: functional, Salmonella enterica subsp. enterica serovar Typhimurium; conditions: Salmonella enterica, MTCC 1251, 24 h; in short: as §4
# Klebsiella pneumoniae [22] = assay: Bactericidal activity against Klebsiella pneumoniae MTCC 109 after 24 hrs by two fold dilution method; format: functional; conditions: MTCC 109, 24 h; in short: as §4
# Proteus vulgaris [23] = assay: Bactericidal activity against Proteus vulgaris MTCC 1771 after 24 hrs by two fold dilution method; format: functional; conditions: MTCC 1771, 24 h; in short: as §4
# Staphylococcus aureus [24] = assay: Bactericidal activity against methicillin-resistant Staphylococcus aureus MTCC 96 after 24 hrs by two fold dilution method; format: functional; conditions: MTCC 96, 24 h; in short: as §4
# [25] = tested on: Salmonella enterica subsp. enterica serovar Paratyphi B; assay: Bactericidal activity against Salmonella paratyphi B after 24 hrs by two fold dilution method; format: functional; in short: as §4
# Shigella flexneri [26] = assay: Bactericidal activity against Shigella flexneri MTCC 1457 after 24 hrs by two fold dilution method; format: functional; conditions: MTCC 1457, 24 h; in short: as §4
# Pseudomonas aeruginosa [27] = assay: Bactericidal activity against Pseudomonas aeruginosa MTCC 741 after 24 hrs by two fold dilution method; format: functional; conditions: MTCC 741, 24 h; in short: as §4
# Candida albicans [28] = assay: Fungicidal activity against Candida albicans MTCC 227 after 48 to 72 hrs by two fold dilution method; format: functional
# Malassezia pachydermatis [29] = assay: Fungicidal activity against Malassezia pachydermatis after 48 to 72 hrs by two fold dilution method; format: functional
# Bacillus subtilis [30] = assay: Antimicrobial activity against Bacillus subtilis MTCC 441 at 1 mg/disc after 24 hrs by disc diffusion assay; format: functional; in short: as §1
# Micrococcus luteus [31] = assay: Antimicrobial activity against Micrococcus luteus MTCC 106 at 1 mg/disc after 24 hrs by disc diffusion assay; format: functional; in short: as §1
# Klebsiella aerogenes [32] = assay: Antimicrobial activity against Enterobacter aerogenes MTCC 111 at 1 mg/disc after 24 hrs by disc diffusion assay; format: functional; in short: as §1
# Staphylococcus aureus [33] = assay: Antimicrobial activity against Staphylococcus aureus MTCC 96 at 1 mg/disc after 24 hrs by disc diffusion assay; format: functional; in short: as §1
# Salmonella typhimurium [34] = assay: Antimicrobial activity against Salmonella typhimurium MTCC 1251 at 1 mg/disc after 24 hrs by disc diffusion assay; format: functional, Salmonella enterica subsp. enterica serovar Typhimurium; in short: as §1
# Klebsiella pneumoniae [35] = assay: Antimicrobial activity against Klebsiella pneumoniae MTCC 109 at 1 mg/disc after 24 hrs by disc diffusion assay; format: functional; in short: as §1
# Proteus vulgaris [36] = assay: Antimicrobial activity against Proteus vulgaris MTCC 1771 at 1 mg/disc after 24 hrs by disc diffusion assay; format: functional; in short: as §1
# Staphylococcus aureus [37] = assay: Antimicrobial activity against […] Staphylococcus aureus MTCC 96 at 1 mg/disc after 24 hrs by disc diffusion assay; format: functional; in short: as §1
# [38] = tested on: Salmonella enterica subsp. enterica serovar Paratyphi B; assay: Antimicrobial activity against Salmonella paratyphi B at 1 mg/disc after 24 hrs by disc diffusion assay; format: functional; in short: as §1
# Shigella flexneri [39] = assay: Antimicrobial activity against Shigella flexneri MTCC 1457 at 1 mg/disc after 24 hrs by disc diffusion assay; format: functional; in short: as §1
SMILES,inhibition zone (IZ) (Pseudomonas aeruginosa [1]) [mm],inhibition zone (IZ) (Candida albicans [2]) [mm],inhibition zone (IZ) (Malassezia pachydermatis [3]) [mm],MIC (Bacillus subtilis [4]) [µg/mL],MIC (Micrococcus luteus [5]) [µg/mL],MIC (Klebsiella aerogenes [6]) [µg/mL],MIC (Staphylococcus aureus [7]) [µg/mL],MIC (Salmonella typhimurium [8]) [µg/mL],MIC (Klebsiella pneumoniae [9]) [µg/mL],MIC (Proteus vulgaris [10]) [µg/mL],MIC (Staphylococcus aureus [11]) [µg/mL],MIC [12] [µg/mL],MIC (Shigella flexneri [13]) [µg/mL],MIC (Pseudomonas aeruginosa [14]) [µg/mL],MIC (Candida albicans [15]) [µg/mL],MIC (Malassezia pachydermatis [16]) [µg/mL],MBC (Bacillus subtilis [17]) [µg/mL],MBC (Micrococcus luteus [18]) [µg/mL],MBC (Klebsiella aerogenes [19]) [µg/mL],MBC (Staphylococcus aureus [20]) [µg/mL],other results
COc1ccc([C@H](C)N[C@H](C)[C@@H](O)c2ccccc2)cc1.Cl,14,16,19,62.5,62.5,62.5,62.5,125,62.5,62.5,62.5,125,62.5,125,62.5,62.5,125,125,125,125,MBC (Salmonella typhimurium [21]): 250 µg/mL; MBC (Klebsiella pneumoniae [22]): 125 µg/mL; MBC (Proteus vulgaris [23]): 125 µg/mL; MBC (Staphylococcus aureus [24]): 125 µg/mL; MBC [25]: 250 µg/mL; MBC (Shigella flexneri [26]): 125 µg/mL; MBC (Pseudomonas aeruginosa [27]): 250 µg/mL; MFC (Candida albicans [28]): 62.5 µg/mL; MFC (Malassezia pachydermatis [29]): 62.5 µg/mL; inhibition zone (IZ) (Bacillus subtilis [30]): 18 mm; inhibition zone (IZ) (Micrococcus luteus [31]): 19 mm; inhibition zone (IZ) (Klebsiella aerogenes [32]): 18 mm; inhibition zone (IZ) (Staphylococcus aureus [33]): 17 mm; inhibition zone (IZ) (Salmonella typhimurium [34]): 14 mm; inhibition zone (IZ) (Klebsiella pneumoniae [35]): 17 mm; inhibition zone (IZ) (Proteus vulgaris [36]): 18 mm; inhibition zone (IZ) (Staphylococcus aureus [37]): 18 mm; inhibition zone (IZ) [38]: 17 mm; inhibition zone (IZ) (Shigella flexneri [39]): 17 mm
CC(C)C[C@@H](C)N[C@@H](C)[C@H](O)c1ccccc1.Cl,17,17,16,125,62.5,125,62.5,125,62.5,125,62.5,125,125,62.5,62.5,62.5,250,62.5,125,125,MBC (Salmonella typhimurium [21]): 250 µg/mL; MBC (Klebsiella pneumoniae [22]): 62.5 µg/mL; MBC (Proteus vulgaris [23]): 250 µg/mL; MBC (Staphylococcus aureus [24]): 125 µg/mL; MBC [25]: 250 µg/mL; MBC (Shigella flexneri [26]): 250 µg/mL; MBC (Pseudomonas aeruginosa [27]): 125 µg/mL; MFC (Candida albicans [28]): 62.5 µg/mL; MFC (Malassezia pachydermatis [29]): 62.5 µg/mL; inhibition zone (IZ) (Bacillus subtilis [30]): 15 mm; inhibition zone (IZ) (Micrococcus luteus [31]): 16 mm; inhibition zone (IZ) (Klebsiella aerogenes [32]): 14 mm; inhibition zone (IZ) (Staphylococcus aureus [33]): 17 mm; inhibition zone (IZ) (Salmonella typhimurium [34]): 14 mm; inhibition zone (IZ) (Klebsiella pneumoniae [35]): 16 mm; inhibition zone (IZ) (Proteus vulgaris [36]): 15 mm; inhibition zone (IZ) (Staphylococcus aureus [37]): 16 mm; inhibition zone (IZ) [38]: 13 mm; inhibition zone (IZ) (Shigella flexneri [39]): 15 mm
C[C@H](N[C@H](C)c1ccccc1)[C@H](O)c1ccccc1.Cl,16,14,15,125,125,125,62.5,250,250,250,250,125,250,62.5,125,125,125,250,250,62.5,MBC (Salmonella typhimurium [21]): 500 µg/mL; MBC (Klebsiella pneumoniae [22]): 500 µg/mL; MBC (Proteus vulgaris [23]): 500 µg/mL; MBC (Staphylococcus aureus [24]): 500 µg/mL; MBC [25]: 250 µg/mL; MBC (Shigella flexneri [26]): 500 µg/mL; MBC (Pseudomonas aeruginosa [27]): 125 µg/mL; MFC (Candida albicans [28]): 125 µg/mL; MFC (Malassezia pachydermatis [29]): 125 µg/mL; inhibition zone (IZ) (Bacillus subtilis [30]): 14 mm; inhibition zone (IZ) (Micrococcus luteus [31]): 14 mm; inhibition zone (IZ) (Klebsiella aerogenes [32]): 13 mm; inhibition zone (IZ) (Staphylococcus aureus [33]): 16 mm; inhibition zone (IZ) (Salmonella typhimurium [34]): 11 mm; inhibition zone (IZ) (Klebsiella pneumoniae [35]): 13 mm; inhibition zone (IZ) (Proteus vulgaris [36]): 12 mm; inhibition zone (IZ) (Staphylococcus aureus [37]): 11 mm; inhibition zone (IZ) [38]: 14 mm; inhibition zone (IZ) (Shigella flexneri [39]): 16 mm
